Screening data (PubChem BioAssay)
Most compounds without a hit are left out; they make up all but 3.1% or so of the library.
SUMO HTRF inh: inhibitors of human SUMOylation (UBC9) | inhibition, % at 35 µM | 290,000 tested, 0.36% active | HTRF SUMOylation assay, SAE1/SAE2 + UBC9, in vitro | P63279 | AID 2006; in the data active = inhibition above about 50%, passing the limit was not always enough
Target sequence (P63279 whole entry, looked up): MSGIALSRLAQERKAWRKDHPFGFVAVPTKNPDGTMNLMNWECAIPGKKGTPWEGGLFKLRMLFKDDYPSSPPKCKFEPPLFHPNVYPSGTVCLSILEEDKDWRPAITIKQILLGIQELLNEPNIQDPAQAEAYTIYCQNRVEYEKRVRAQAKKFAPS
VIM-2 inh: blocks Pseudomonas aeruginosa VIM-2 metallo-beta-lactamase | purified VIM-2, nitrocefin hydrolysis, epi-absorbance fluorescence | inhibition, % at 5.6 µM | 290,000 tested, 0.89% active | AID 1527;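 active = inhibition above the mean of all tested compounds plus 3 SD, cutoff set per screening run, cut at about 7.5% in these data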;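 also: red hydrolysis product quenches plate fluorescence so inhibitors raise well fluorescence; 0% = enzyme with DMSO and 100% = DMSO without enzyme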
HCV core dimer: HCV core protein dimerization inhibition; TR-FRET GST/Flag-core106 dimerization, 1536-well; inhibition, % at 5 µM; 300,000 tested, 0.33% active;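 active = inhibition above the mean of all tested compounds plus 3 SD, set per screening campaign, cut at about 45% in these data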
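Assay system: GST-tagged and Flag-tagged HCV core protein residues 1-106 / Times: compound-protein-antibody incubation 4 h at 22.5 °C / Signal: time-resolved FRET, ex 340 nm, em 617 and 671 nm / Evaluation: % inhibition based on acceptor/donor emission ratio / Benchmarks: wells lacking GST-core106 and wells with excess unlabelled core106 / Repeats: singlicate, one well per compound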
NS3 helicase inh: inhibitors of Hepatitis C virus NS3 helicase; inhibition, % at 10.9 µM; NS3 helicase DNA unwinding, Cy5 molecular beacon fluorescence; 290,000 tested, 0.56% active;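 active = inhibition above the mean of all tested compounds plus 3 SD, set per campaign, cut at about 35% in these data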;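 also: 0% = DMSO wells and 100% = thioflavine S control wells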
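assay system = NS3 helicase fragment of HCV | buffer or medium = MOPS pH 6.5, MgCl2, DTT, Tween20, BSA | timing = 60 min unwinding reaction at 25 °C after ATP addition | signal = Cy5 beacon fluorescence read at start and 1 h | read-out basis = % inhibition of unwinding | control set = low DMSO, high thioflavine S at 110 µM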
IMP-1 inh: blocks Pseudomonas aeruginosa IMP-1 metallo-beta-lactamase | inhibition, % at 5.6 µM | 290,000 tested, 0.45% active | purified IMP-1, nitrocefin hydrolysis, epi-absorbance fluorescence;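 active = inhibition above the mean plus 3 SD of all compounds in the same screening run, cut at about 4.5% in these data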;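 also: 0% = IMP-1 with DMSO and 100% = DMSO wells lacking enzyme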
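system = purified recombinant IMP-1 beta-lactamase | amount = 0.2 nM IMP-1, as dispensed | medium = HEPES buffer pH 7.1 with ZnSO4 and Brij 35 | times = 25 °C, 15 min preincubation, 25 min reaction | detection = plate fluorescence quenching by hydrolysis product, ex 480/em 530 nm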
PHOSPHO1 block: blocks human PHOSPHO1 phosphatase activity | AID 1565 | recombinant PHOSPHO1, absorbance phosphatase assay | inhibition, % at 13.3 µM | 290,000 tested, 1.1% active; in the data active = inhibition above about 60%
Target sequence (Q8TCT1 whole entry, looked up): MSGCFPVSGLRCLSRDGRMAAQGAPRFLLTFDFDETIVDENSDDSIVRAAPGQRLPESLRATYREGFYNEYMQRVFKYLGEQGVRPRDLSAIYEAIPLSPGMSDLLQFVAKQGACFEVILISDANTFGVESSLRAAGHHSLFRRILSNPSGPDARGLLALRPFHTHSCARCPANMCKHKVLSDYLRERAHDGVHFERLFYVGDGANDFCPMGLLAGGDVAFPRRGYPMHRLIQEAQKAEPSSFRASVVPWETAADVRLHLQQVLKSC
* hit, by the source's call.

For COc1ccccc1N1CCN(C(=O)CSc2nc(-c3ccccc3)cc(=O)[nH]2)CC1 the results were SUMO HTRF inh 11.1, VIM-2 inh -1.2, HCV core dimer 8.0, NS3 helicase inh -6.6, IMP-1 inh -1.8 and PHOSPHO1 block 3.4.
`O=C(CN1C(=O)/C(=C/c2ccccc2)SC1=S)NC1CCS(=O)(=O)C1` (stereo unspecified) gave VIM-2 inh -0.8, HCV core dimer 7.5, NS3 helicase inh 1.8, IMP-1 inh -2.1 and PHOSPHO1 block 24.0.
Screening CC1=NN(c2ccccc2)C(=O)/C1=C/c1ccc(-c2ccc(C)c(C(=O)O)c2)o1 returned HCV core dimer -10.5.
For CCCCn1c(SCC(=O)Nc2ccc(NC(C)=O)cc2)nc2ccccc2c1=O the results were SUMO HTRF inh 0.8, VIM-2 inh -1.9, HCV core dimer -11.8, NS3 helicase inh -3.1, IMP-1 inh -5.3 and PHOSPHO1 block 35.6.
CCn1c(SCC(=O)c2[nH]c(C)c(C(C)=O)c2C)nnc1-c1ccncc1 was read as SUMO HTRF inh 20.5, VIM-2 inh -0.9, HCV core dimer -0.3, NS3 helicase inh 7.2, IMP-1 inh -3.4 and PHOSPHO1 block -27.3.
Screening O=C(Cc1csc(N2CCOCC2)n1)N/N=C/c1ccc(O)c(O)c1O returned SUMO HTRF inh 93.4*, VIM-2 inh -3.1, NS3 helicase inh 21.1, IMP-1 inh -0.5 and PHOSPHO1 block 9.5.
O=C(NCC(O)CN1CCOCC1)c1ccc([N+](=O)[O-])cc1 (stereo unspecified) was read as SUMO HTRF inh 2.9, VIM-2 inh -3.0, HCV core dimer -5.1, NS3 helicase inh 5.4, IMP-1 inh -1.0 and PHOSPHO1 block 27.4.
For O=S(=O)(Nc1nc2ccccc2nc1NCc1ccco1)c1ccc(Cl)cc1 the results were SUMO HTRF inh -2.1, VIM-2 inh -1.1, HCV core dimer 19.8, NS3 helicase inh 28.9, IMP-1 inh -2.4 and PHOSPHO1 block 7.1.
Screening COCC(=O)N1CCCC(N(C)CCc2ccc(OC)c(OC)c2)C1 (stereo unspecified) returned SUMO HTRF inh -9.7, VIM-2 inh -2.2, HCV core dimer -8.4, NS3 helicase inh -0.2, IMP-1 inh 8.0* and PHOSPHO1 block 13.9.
`CNC1=C(N(C(C)=O)c2ccc(Br)cc2)C(=O)c2ccccc2C1=O` gave SUMO HTRF inh 81.7*, VIM-2 inh 0.4, HCV core dimer -3.4, NS3 helicase inh -3.3, IMP-1 inh -0.8 and PHOSPHO1 block 1.4.
CCOc1ccc(CNC(=O)Cn2nc(C)c3c(C)n(-c4ccc(C)cc4)nc3c2=O)cc1 was read as SUMO HTRF inh 11.8, VIM-2 inh 0.4, HCV core dimer 10.6, NS3 helicase inh -42.1, IMP-1 inh 10.8* and PHOSPHO1 block 52.8.
For S=c1[nH]c2ccccc2n1Cc1ccccc1 the results were SUMO HTRF inh -0.6, VIM-2 inh -1.8, HCV core dimer -3.1, NS3 helicase inh -3.3, IMP-1 inh -0.5 and PHOSPHO1 block -65.1.
Screening O=C1C2C(c3ccccc3)C=CC(c3ccccc3)C2C(=O)N1c1cccnc1 (stereo unspecified) returned SUMO HTRF inh -2.2, VIM-2 inh 1.2, HCV core dimer 5.4, NS3 helicase inh -8.4, IMP-1 inh 6.2* and PHOSPHO1 block -3.8.
Cc1ccc2occ(/C=N/NC(=O)c3ccncc3)c(=O)c2c1 was read as SUMO HTRF inh 5.6, VIM-2 inh -4.0, NS3 helicase inh -1.8, IMP-1 inh 6.4* and PHOSPHO1 block 22.6.
Screening Cc1ccc2c(c1)C1C=CCC1C(C(=O)O)N2 (stereo unspecified) returned SUMO HTRF inh 60.0*, VIM-2 inh -0.5, HCV core dimer 94.3*, NS3 helicase inh 36.7*, IMP-1 inh -0.6 and PHOSPHO1 block 45.5.
Screening Cn1cc(C(=O)C(=O)NC2CCCCC2)c2ccccc21 returned SUMO HTRF inh -13.4, VIM-2 inh -2.7, HCV core dimer 2.1, NS3 helicase inh 7.3, IMP-1 inh -1.7 and PHOSPHO1 block 19.2.
For CC(C)(CO)CNC(=O)CCc1nnc(-c2ccc(-c3ccccc3)cc2)o1 the results were SUMO HTRF inh -7.3, VIM-2 inh 1.8, HCV core dimer -18.6, NS3 helicase inh -1.1, IMP-1 inh 0.6 and PHOSPHO1 block 34.8.
